Screening results: PubChem BioAssay, Johns Hopkins Ion Channel Center
TRPC6 inhibitor: blocks the mouse TRPC6 cation channel; HEK293-TRPC6, membrane potential dye, ACh-evoked depolarization; stronger effect = lower value; Q61143; 1.1% of 310,000 active; B-score at 10 µM;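 active means B-score under library mean minus 3 SD, initial fluorescence not abnormally high, positive integrated signal ratio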;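 further: B-score derived from integrated fluorescence ratio over the kinetic read; more negative B-score means stronger inhibition of depolarization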
Target sequence (Q61143 whole entry, looked up): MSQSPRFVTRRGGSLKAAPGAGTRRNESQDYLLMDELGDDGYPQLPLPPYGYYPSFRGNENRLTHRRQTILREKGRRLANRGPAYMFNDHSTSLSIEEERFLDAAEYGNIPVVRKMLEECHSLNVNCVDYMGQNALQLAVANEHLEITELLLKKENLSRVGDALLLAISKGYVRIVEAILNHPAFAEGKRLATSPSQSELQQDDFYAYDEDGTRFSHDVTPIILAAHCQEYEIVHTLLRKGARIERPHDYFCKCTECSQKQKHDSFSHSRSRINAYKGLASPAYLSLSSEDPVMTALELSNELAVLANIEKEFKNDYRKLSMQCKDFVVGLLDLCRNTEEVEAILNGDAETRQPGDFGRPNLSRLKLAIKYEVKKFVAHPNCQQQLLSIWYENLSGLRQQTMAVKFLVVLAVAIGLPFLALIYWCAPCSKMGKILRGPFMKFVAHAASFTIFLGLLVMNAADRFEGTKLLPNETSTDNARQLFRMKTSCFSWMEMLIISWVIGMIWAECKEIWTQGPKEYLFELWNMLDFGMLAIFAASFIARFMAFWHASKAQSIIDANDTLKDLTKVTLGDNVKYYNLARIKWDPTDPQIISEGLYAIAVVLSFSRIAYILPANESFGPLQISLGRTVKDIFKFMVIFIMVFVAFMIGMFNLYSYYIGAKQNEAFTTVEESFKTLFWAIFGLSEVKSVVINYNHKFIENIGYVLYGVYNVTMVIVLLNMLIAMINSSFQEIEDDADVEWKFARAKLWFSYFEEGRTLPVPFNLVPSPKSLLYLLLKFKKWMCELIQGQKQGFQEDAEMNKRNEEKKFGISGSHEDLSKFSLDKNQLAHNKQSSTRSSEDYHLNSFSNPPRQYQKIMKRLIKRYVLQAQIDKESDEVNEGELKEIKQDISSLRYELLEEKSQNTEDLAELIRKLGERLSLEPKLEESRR
TRPC4 inh: TRPC4 (mouse) channel inhibition | 0.39% of 300,000 active | HEK293 TRPC4beta/mu-opioid, DAMGO-evoked Fluo4 calcium flux; stronger effect = lower value | Q9QUQ5 | B-score at 10 µM;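 active means B-score over 3 SD under the library average, no early fluorescence shift, positive overall ratio signal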
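Material: HEK293 cells with stable TRPC4beta plus mu-opioid receptor expression / Probe or stimulus: DAMGO in two steps, submaximal then maximal / Compound: single concentration per test compound / Technique: kinetic Fluo4 fluorescence imaging of calcium influx / Read-out: per-well B score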
TRPC6 activator: mouse TRPC6 channel activation | Q61143 | HEK293-TRPC6 membrane potential dye fluorescence; stronger effect = higher value | B-score at 10 µM | 0.13% of 310,000 active | AID 2550;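 active means B-score of the integrated fluorescence ratio above library mean plus 3 SD, and starting fluorescence ratio within library mean plus 5 SD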;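 further: higher score means more depolarization so channel activation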
TRPC4 PAM: allosterically enhances the mouse TRPC4 cation channel; HEK293 TRPC4beta/mu-opioid, DAMGO EC20, Fluo-4 Ca2+ flux; stronger effect = higher value; B-score at 10 µM; 0.42% of 310,000 active; AID 2227;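 active means B-score of calcium response area above 5 SD of library B-scores, with initial fluorescence ratio within 5 SD of library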
TRPC4 act: opens the mouse TRPC4 cation channel; Q9QUQ5; HEK293 TRPC4beta/mu-opioid, Fluo4 calcium fluorescence; stronger effect = higher value; B-score at 10 µM; 0.49% of 310,000 active;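 active means B-score above 5 SD of library B-scores, and initial fluorescence ratio not above library mean plus 5 SD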;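 further: positive B-score marks a calcium rise read as TRPC4 activation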
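Assay system – TRPC4beta and mu-opioid receptor HEK293 stable cells · Measured by – Fluo4 fluorescence, kinetic · Schedule – dye loading 45 min room temperature, 110 s kinetic read · Read-out – B-scored integrated calcium fluorescence ratio · Controls – buffer and maximal DAMGO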
TRPC4 spec 2: second check of whether TRPC6 inhibitors also affect mouse TRPC4; shares compounds with TRPC6 inhibitor; HEK293 TRPC4/MOR, membrane potential dye fluorescence; channel activated by saturating DAMGO dose; inhibition, % at 10 µM; 42% of 920 active; AID 2776;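 active means compounds whose fluorescence signal differed from control wells by over 3 SD, either direction, in both duplicate plates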
TRPC4 spec: tests whether TRPC6 inhibitors also affect mouse TRPC4. HEK293 TRPC4/mu-opioid, membrane potential fluorescence. 61% of 920 active. activity change, negative = inhibition, % at 10 µM. shares compounds with TRPC6 inhibitor;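 active means rise or fall in signal beyond 3 SD of buffer-only wells in both replicate plates, either sign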;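 further: integrated kinetic ratio of fluorescence range over baseline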
HEK293 MPD ctr 2-1: second counter-screen for TRPC6 inhibitors: parental HEK293 cells. shares compounds with TRPC6 inhibitor. parental HEK293 membrane potential dye fluorescence; maximal acetylcholine challenge after compound addition. signal change vs control, % at 10 µM. 31% of 920 active. AID 2779;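 active means membrane potential signal moving either way by over 3 SD of the maximum-effect control, in both duplicate plates, meaning non-specific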
HEK293 MPD ctr-1: checks TRPC6 inhibitor effects in parental HEK293 cells; 60% of 920 active; membrane potential signal change, % at 10 µM; AID 2780; parental HEK293 membrane potential dye fluorescence; shares compounds with TRPC6 inhibitor;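 active means membrane potential signal shifting up or down by more than 3 SD of buffer-only wells, on both duplicate plates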
HEK293 MPD ctr-2: counter-screen for TRPC6 modulators: effect in parental HEK293 cells; shares compounds with TRPC6 inhibitor; membrane potential dye fluorescence; membrane potential signal change, % at 10 µM; 51% of 2,400 active;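 active means membrane potential signal moves up or down beyond 5 SD from buffer-only wells, on both duplicate plates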
HEK293 MPD ctr 2-2: second check of TRPC6 modulator effects in parental HEK293 cells | shares compounds with TRPC6 inhibitor | inhibition, % at 10 µM | membrane potential dye fluorescence; after compound, maximal acetylcholine stimulation | 14% of 2,400 active | AID 488926;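 active means membrane potential signal drops by more than 5 SD from the mean control signal, in both duplicate plates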
TRPC4 ctr mod: selectivity of TRPC6 modulators against mouse TRPC4 | shares compounds with TRPC6 inhibitor | HEK293 TRPC4/mu-opioid, membrane potential fluorescence | percent change from control (negative = decrease, positive = increase), % at 10 µM | 69% of 2,400 active;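 active means membrane potential signal moved up or down beyond 5 SD of buffer control wells, in both duplicate plates, actives on both sides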
TRPC4/MOR inh 2: second check of whether TRPC6 modulators also affect mouse TRPC4; HEK293 TRPC4/mu-opioid, membrane potential dye fluorescence; stimulated with maximal-effect DAMGO; shares compounds with TRPC6 inhibitor; inhibition, % at 10 µM; 55% of 2,400 active;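 active means drop in membrane potential signal beyond 5 SD of the control wells in both duplicate plates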;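 further: TRPC4 counter screen for TRPC6 hits run under conditions tuned for TRPC6 not TRPC4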
TRPC6 block conf: mouse TRPC6 inhibitor confirmation. inhibition, % at 10 µM. shares compounds with TRPC6 inhibitor. AID 488960. 43% of 3,300 active. HEK293-TRPC6, membrane potential dye, ACh-evoked depolarization;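 active means fluorescence ratio falls more than 5 SD below the full-stimulation control mean, in both duplicate runs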;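 further: integrated fluorescence ratio of peak minus minimum over baseline after agonist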
TRPC6 act conf: mouse TRPC6 activator confirmation; shares compounds with TRPC6 inhibitor; HEK293-TRPC6 membrane potential dye fluorescence, FDSS; 11% of 2,800 active; activation, % at 10 µM;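 active means ratio signal rise beyond 5 SD above unstimulated control wells' mean, seen in both duplicate runs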
Each line names hits and unclear results; the compound was inactive in the other large screens (follow-up assays come after a bar, where shown). Rows were chosen to be rich in hits. Some 2.3% of all compounds tested hit in one or more screens of this group.

Cc1ccccc1C(=O)Nc1nc(=S)ss1	none
O=C(NC1CCSc2ccccc21)c1ccc(Cl)c(S(=O)(=O)N2CCOCC2)c1 (stereo unspecified)	none
Cc1ccc(Nc2c(-c3ccccn3)nc3cc(C)ccn23)cc1	TRPC6 inhibitor -5.46 | HEK293 MPD ctr-2 -134.0% | HEK293 MPD ctr 2-2 inactive | TRPC4 ctr mod -27.0% | TRPC4/MOR inh 2 71.5% | TRPC6 block conf inactive | TRPC6 act conf inactive
CCCCCCn1c(=O)[nH]c2c(c1=O)CCC2	none
O=C(Nc1ccc(O)c(C(=O)O)c1)Oc1ccccc1	none
O=C(C[n+]1cc(-c2ccccc2)n2c1CCC2)c1cccs1	none
CCCCCCCCCCCCOC(=O)C[N+](C)(C)C	TRPC6 inhibitor -6.9, TRPC4 inh -6 | TRPC4 spec 2 inactive | TRPC4 spec 0.8% | HEK293 MPD ctr 2-1 324% | HEK293 MPD ctr-1 inactive | TRPC6 block conf 56% | TRPC6 act conf inactive
COc1cccc(C(=O)Nc2ccccc2N2CCCC2)c1	none
CCCS(=O)(=O)N1CCC(C(=O)NCCCOC)CC1	none
N=c1ccn(Cc2ccc(Cl)cc2)cc1	none
CCOC(=O)c1[nH]c2ccc(OC)cc2c1NC(=O)c1ccc2c(c1)OCO2	none
CCOC(=O)c1c(C)n(C)c2ccc(O)c(CN3CCC(C)CC3)c12	TRPC6 inhibitor -9.36 | HEK293 MPD ctr-2 -140.5% | HEK293 MPD ctr 2-2 inactive | TRPC4 ctr mod -18.0% | TRPC4/MOR inh 2 73.0% | TRPC6 block conf 64.5% | TRPC6 act conf inactive
CC(Sc1nnnn1-c1ccccc1)C(=O)Nc1ccccc1-c1ccccc1 (stereo unspecified)	none
Cc1ccc(-c2nc(C)sc2CC(=O)OCC(=O)Nc2cccc([N+](=O)[O-])c2)cc1	none
C=CCNc1nc(N)c([N+](=O)[O-])c(N2CCCCCC2)n1	none
CN(C)c1nc(F)c(F)c(S(=O)(=O)c2ccccc2)c1F	TRPC6 inhibitor -5.26 | HEK293 MPD ctr-2 inactive | HEK293 MPD ctr 2-2 inactive | TRPC4 ctr mod inactive | TRPC4/MOR inh 2 inactive | TRPC6 block conf inactive | TRPC6 act conf inactive
COC(=O)c1ccc(CN2CCC(Oc3cccc(C(=O)N4CCCC4)c3)CC2)cc1	none
CC(=O)CN1C(=O)NC(c2ccccc2)(c2ccccc2)C1=O	none
Cc1ccc(NC(=O)c2ccc(N3CCOCC3)c([N+](=O)[O-])c2)cc1S(=O)(=O)N1CCOCC1	none
CCOc1ccc2[nH]c3c(N4CCc5ccccc5C4)ncnc3c2c1	TRPC6 inhibitor -6.51 | HEK293 MPD ctr-2 inactive | HEK293 MPD ctr 2-2 inactive | TRPC4 ctr mod inactive | TRPC4/MOR inh 2 52.5% | TRPC6 block conf inactive | TRPC6 act conf inactive
Cc1ccc(S(=O)(=O)/N=C(\c2ccccc2)N(C)S(=O)(=O)c2ccc(C)cc2)cc1	none
CCCCC(=O)NC(c1ccccc1)c1ccc2cccnc2c1O (stereo unspecified)	none
CCOC(=O)CCn1nc(-c2ccc(C)cc2)c2ccccc2c1=O	TRPC6 inhibitor -5.5 | HEK293 MPD ctr-2 180% | HEK293 MPD ctr 2-2 inactive | TRPC4 ctr mod 42% | TRPC4/MOR inh 2 inactive | TRPC6 block conf 54%
O/C(=C\c1ccc2ccccc2n1)c1ccncc1	TRPC6 activator 46, TRPC4 act 66 | HEK293 MPD ctr-2 active | HEK293 MPD ctr 2-2 active | TRPC4 ctr mod 186% | TRPC4/MOR inh 2 48% | TRPC6 act conf 314%
COc1cc(CN(C2CCCCC2C)S(=O)(=O)c2ccc(S(=O)(=O)NC3CC3)cc2)cc(OC)c1OC (stereo unspecified)	none
COc1ccc2nc(C)cc(N3CCC(C(N)=O)CC3)c2c1	TRPC6 inhibitor -9.1 | HEK293 MPD ctr-2 -356% | HEK293 MPD ctr 2-2 94% | TRPC4 ctr mod -60% | TRPC4/MOR inh 2 62% | TRPC6 block conf 72% | TRPC6 act conf inactive
CCN(CC)CCn1c(=N)n(CCOc2ccccc2)c2ccccc21	TRPC6 inhibitor -12.2 | TRPC4 spec 2 52.5% | TRPC4 spec 14.8% | HEK293 MPD ctr 2-1 272.5% | HEK293 MPD ctr-1 6.5% | TRPC6 block conf inactive | TRPC6 act conf inactive
Nc1nc(Nc2ccc(Cl)cc2)nc2ccccc12	TRPC6 inhibitor -12 | HEK293 MPD ctr-2 -163% | HEK293 MPD ctr 2-2 90% | TRPC4 ctr mod -36% | TRPC4/MOR inh 2 88% | TRPC6 block conf 84% | TRPC6 act conf inactive
CCOCCCNC(=S)Nc1ccc2nc(N3CCCC3)cc(C)c2c1	TRPC6 inhibitor -5.63 | HEK293 MPD ctr-2 -138.5% | HEK293 MPD ctr 2-2 inactive | TRPC4 ctr mod -25.5% | TRPC4/MOR inh 2 40.5% | TRPC6 block conf 44.5% | TRPC6 act conf inactive
C=CCOc1ccc(Cl)cc1CNC1CCCC1	TRPC6 inhibitor -7.29, TRPC4 inh -6 | HEK293 MPD ctr-2 321.0% | HEK293 MPD ctr 2-2 83.0% | TRPC4 ctr mod 76.5% | TRPC4/MOR inh 2 91.0% | TRPC6 block conf 71.5%
COc1ccc(S(=O)(=O)N2CCCCCC2)cc1C(=O)NCCOc1ccc(C)cc1	TRPC6 inhibitor -5.51 | HEK293 MPD ctr-2 172.0% | HEK293 MPD ctr 2-2 inactive | TRPC4 ctr mod 27.0% | TRPC4/MOR inh 2 inactive | TRPC6 block conf inactive
CC(=O)Oc1c(-c2ccc(Br)o2)oc2ccccc2c1=O	none
